# In ChEMBL document CHEMBL4265991:
# B1: Inosine-5'-monophosphate dehydrogenase (Cryptococcus neoformans var. neoformans serotype D (strain JEC21 /ATCC MYA-565) (Filobasidiella neoformans)), Q5KP44 (protein)
# chain: MADTNPNAPPRSDSLLNPADALKYLEEYPRGDGLSLQELMDSRKNGGLTYNDFLVLPGHISFPASDVSLQSRATKNIVLNTPFLSSPMDTVTEDRMAIALALHGGLGIIHHNCSAEEQAAMVRRVKKYENGFITDPLCLGPDATVGDVLEIKAKFGFCGVPITETGAPNSKLLGIVTGRDVQFQDAETPIKSVMTTEVVTGSSPITLEKANSLLRETKKGKLPIVDSNGHLVSLVARSDLLKNQNYPYASKVPESKQLYCGAAIGTRPGDKDRLKLLAEAGLDVVVLDSSQGDSVYQIEFIKWIKQTYPKIEIIAGNVVTREQAAQLIAAGADGLRIGMGSGSICITQEVMAVGRPQGTAVYAVAEFASRFGIPCIADGGIGNIGHIAKALALGASAVMMGGLLAGTTESPGEYFYHEGKRVKVYRGMGSIEAMEHTQRGSASGKRSILNLDNAATARYFSEADAVKVAQGVSGDVADKGSINKFVPYLFTGLQHSFQDAGVKSVSELHSCARSGSLRFELRTASAQLEGGVHGLNSYTKRLFA
# Tests used:
# [1] = substrate: COc1c(C)c2c(c(O)c1C/C=C(\C)CCC(=O)O)C(=O)OC2; details: Cryptococcus neoformans; 0.039 uM
# [2] = compound: O=S1(=O)C=C(Sc2nnc(-c3ccccc3)o2)c2ccccc21; assay: (§1) Inhibition of recombinant Cryptococcus neoformans His-tagged IMPDH expressed in Escherichia coli BL21 (DE3) at 10 uM assessed as Kcat for substrate using NAD as fixed substrate at 700 uM and IMP as second substrate with varying concentrations of 25 to 800 uM (reference value: 21.5 /s)
# Procedure, shortened: (§2)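 Recombinant C. neoformans IMPDH, 100 nM final, reaction started by adding enzyme. NADH production monitored at 340 nm. Inhibitor series ran from 20 to 0.31 µM; MPA tested at 312 to 39 nM. Km and Vmax fitted to the Michaelis–Menten equation; inhibition type taken from shifts in Km and Vmax.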
# [3] = compound: COc1ccccc1-c1nnc(SC2=CS(=O)(=O)c3ccccc32)o1; assay: as §1
# Procedure, shortened: as §2
# [4] = substrate: COc1c(C)c2c(c(O)c1C/C=C(\C)CCC(=O)O)C(=O)OC2; details: Cryptococcus neoformans; 0.039 uM; remark: listed apart in the source
# [5] = substrate: COc1c(C)c2c(c(O)c1C/C=C(\C)CCC(=O)O)C(=O)OC2; details: Cryptococcus neoformans; 0.078 uM
# [6] = substrate: COc1c(C)c2c(c(O)c1C/C=C(\C)CCC(=O)O)C(=O)OC2; details: Cryptococcus neoformans; 0.156 uM
# [7] = compound: O=S1(=O)C=C(Sc2nnc(-c3ccccc3)o2)c2ccccc21; assay: (§3) Inhibition of recombinant Cryptococcus neoformans His-tagged IMPDH expressed in Escherichia coli BL21 (DE3) at 2.5 uM assessed as Vmax for substrate using IMP as fixed substrate at 500 uM and NAD as second substrate with varying concentrations of 31.25 to 1300 uM (reference value: 1.5 microM/min)
# Procedure, shortened: as §2
# [8] = compound: COc1ccccc1-c1nnc(SC2=CS(=O)(=O)c3ccccc32)o1; assay: as §3
# Procedure, shortened: as §2
# [9] = substrate: COc1c(C)c2c(c(O)c1C/C=C(\C)CCC(=O)O)C(=O)OC2; details: Cryptococcus neoformans; 0.078 uM; remark: listed apart in the source
# [10] = compound: COc1ccccc1-c1nnc(SC2=CS(=O)(=O)c3ccccc32)o1; assay: Inhibition of recombinant Cryptococcus neoformans His-tagged IMPDH expressed in Escherichia coli BL21 (DE3) at 0.3 uM assessed as Kcat for substrate using IMP as fixed substrate at 500 uM and NAD as second substrate with varying concentrations of 31.25 to 1300 uM (reference value: 21.5 /s)
# Procedure, shortened: as §2
# [11] = compound: O=S1(=O)C=C(Sc2nnc(-c3ccccc3)o2)c2ccccc21; assay: (§4) Inhibition of recombinant Cryptococcus neoformans His-tagged IMPDH expressed in Escherichia coli BL21 (DE3) at 2.5 uM assessed as Kcat for substrate using IMP as fixed substrate at 500 uM and NAD as second substrate with varying concentrations of 31.25 to 1300 uM (reference value: 21.5 /s)
# Procedure, shortened: as §2
# [12] = compound: COc1ccccc1-c1nnc(SC2=CS(=O)(=O)c3ccccc32)o1; assay: as §4
# Procedure, shortened: as §2
# [13] = compound: O=S1(=O)C=C(Sc2nnc(-c3ccccc3)o2)c2ccccc21; assay: (§5) Inhibition of recombinant Cryptococcus neoformans His-tagged IMPDH expressed in Escherichia coli BL21 (DE3) at 10 uM assessed as Vmax for substrate using IMP as fixed substrate at 500 uM and NAD as second substrate with varying concentrations of 31.25 to 1300 uM (reference value: 1.5 microM/min)
# Procedure, shortened: as §2
# [14] = compound: COc1ccccc1-c1nnc(SC2=CS(=O)(=O)c3ccccc32)o1; assay: as §5
# Procedure, shortened: as §2
# [15] = compound: O=S1(=O)C=C(Sc2nnc(-c3ccccc3)o2)c2ccccc21; assay: (§6) Inhibition of recombinant Cryptococcus neoformans His-tagged IMPDH expressed in Escherichia coli BL21 (DE3) at 0.3 uM assessed as Km for substrate using NAD as fixed substrate at 700 uM and IMP as second substrate with varying concentrations of 25 to 800 uM (reference value: 257.5 +/- 23 microM)
# Procedure, shortened: as §2
# [16] = compound: COc1ccccc1-c1nnc(SC2=CS(=O)(=O)c3ccccc32)o1; assay: as §6
# Procedure, shortened: as §2
# [17] = compound: O=S1(=O)C=C(Sc2nnc(-c3ccccc3)o2)c2ccccc21; assay: (§7) Inhibition of recombinant Cryptococcus neoformans His-tagged IMPDH expressed in Escherichia coli BL21 (DE3) at 2.5 uM assessed as Km for substrate using IMP as fixed substrate at 500 uM and NAD as second substrate with varying concentrations of 31.25 to 1300 uM (reference value: 257.5 +/- 23 microM)
# Procedure, shortened: as §2
# [18] = compound: COc1ccccc1-c1nnc(SC2=CS(=O)(=O)c3ccccc32)o1; assay: as §7
# Procedure, shortened: as §2
# [19] = substrate: COc1c(C)c2c(c(O)c1C/C=C(\C)CCC(=O)O)C(=O)OC2; details: Cryptococcus neoformans; 0.156 uM; remark: listed apart in the source
# [20] = compound: O=S1(=O)C=C(Sc2nnc(-c3ccccc3)o2)c2ccccc21; assay: (§8) Inhibition of recombinant Cryptococcus neoformans His-tagged IMPDH expressed in Escherichia coli BL21 (DE3) at 10 uM assessed as Vmax for substrate using NAD as fixed substrate at 700 uM and IMP as second substrate with varying concentrations of 25 to 800 uM (reference value: 1.5 microM/min)
# Procedure, shortened: as §2
# [21] = compound: COc1ccccc1-c1nnc(SC2=CS(=O)(=O)c3ccccc32)o1; assay: as §8
# Procedure, shortened: as §2
# [22] = substrate: COc1c(C)c2c(c(O)c1C/C=C(\C)CCC(=O)O)C(=O)OC2; details: Cryptococcus neoformans; 0.156 uM; remark: listed apart in the source
# [23] = substrate: COc1c(C)c2c(c(O)c1C/C=C(\C)CCC(=O)O)C(=O)OC2; details: Cryptococcus neoformans; 0.078 uM; remark: listed apart in the source
# [24] = substrate: COc1c(C)c2c(c(O)c1C/C=C(\C)CCC(=O)O)C(=O)OC2; details: Cryptococcus neoformans; 0.156 uM; remark: listed apart in the source
# [25] = compound: O=S1(=O)C=C(Sc2nnc(-c3ccccc3)o2)c2ccccc21; assay: (§9) Inhibition of recombinant Cryptococcus neoformans His-tagged IMPDH expressed in Escherichia coli BL21 (DE3) at 0.3 uM assessed as Km for substrate using IMP as fixed substrate at 500 uM and NAD as second substrate with varying concentrations of 31.25 to 1300 uM (reference value: 257.5 +/- 23 microM)
# Procedure, shortened: as §2
# [26] = compound: COc1ccccc1-c1nnc(SC2=CS(=O)(=O)c3ccccc32)o1; assay: as §9
# Procedure, shortened: as §2
# [27] = compound: O=S1(=O)C=C(Sc2nnc(-c3ccccc3)o2)c2ccccc21; assay: Inhibition of recombinant Cryptococcus neoformans His-tagged IMPDH expressed in Escherichia coli BL21 (DE3) at 10 uM assessed as Kcat for substrate using IMP as fixed substrate at 500 uM and NAD as second substrate with varying concentrations of 31.25 to 1300 uM (reference value: 21.5 /s)
# Procedure, shortened: as §2
protein,measurement,setting,value
B1,Km,[1],200 µM
same,kcat,[2],0.6 s⁻¹
same,kcat,[3],0.7 s⁻¹
same,Vmax,[4],0.9 µM/min
same,Km,[5],53 µM
same,Vmax,[6],0.3 µM/min
same,Vmax,[7],1.3 µM/min
same,Vmax,[8],1.5 µM/min
same,Vmax,[9],0.6 µM/min
same,kcat,[10],1.5 s⁻¹
same,kcat,[11],1.3 s⁻¹
same,kcat,[12],1.5 s⁻¹
same,Vmax,[13],1 µM/min
same,Vmax,[14],1 µM/min
same,Km,[15],92.5 µM
same,Km,[16],93 µM
same,Km,[17],336 µM
same,Km,[18],358 µM
same,Km,[19],32 µM
same,Vmax,[20],0.6 µM/min
same,Vmax,[21],0.7 µM/min
same,kcat,[22],0.3 s⁻¹
same,Km,[23],137 µM
same,kcat,[24],0.25 s⁻¹
same,Km,[25],307 µM
same,Km,[26],278 µM
same,kcat,[27],1 s⁻¹
